Experimental data reported in ChEMBL document CHEMBL1777771, “Efficient synthesis and chiral separation of 11C-labeled ibuprofen assisted by DMSO for imaging of in vivo behavior of the individual isomers by positron emission tomography” (Bioorg Med Chem, 2011).

How the values were obtained:
Assay type in all cases: ADME, organism-based
Settings in all cases: in vivo, 0.5 h; call rule not given here
Mus musculus [1] = test: Biodistribution in LPS treated BALB/c mouse anti-collagen antibody-induced arthritis model arthritic joints at 9 to 12 MBq, iv after 30 mins by PET analysis
Summary of the method: (§1)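 Male BALB/c mice, 6–7 wk. Arthritis induced with an iv anti-type II collagen mAb cocktail (1.5 mg), then ip LPS (30 μg) on day 3; mice used 4 days after LPS with a score of 3 in each limb. Enantiomer given as an iv bolus (<0.18 nmol, in saline). Dynamic PET for 30 min under isoflurane. VOIs drawn on ankles and heart; SUV time-activity curves. Each mouse received both isomers 5 h apart.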

Mus musculus [2] = test: Biodistribution in LPS treated BALB/c mouse anti-collagen antibody-induced arthritis model ankle of hindlimb at 9 to 12 MBq, iv after 30 mins by PET analysis relative to normal mouse; summary of the method: as §1
Heart = test: Biodistribution in LPS treated BALB/c mouse anti-collagen antibody-induced arthritis model heart at 9 to 12 MBq, iv after 30 mins by PET analysis; summary of the method: as §1
Mus musculus [3] = test: Biodistribution in mouse cerebrum at 9 to 12 MBq, iv after 30 mins by PET analysis
Summary of the method: (§2)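 Normal male BALB/c mice, 6–7 wk, under isoflurane with a heating pad. Each enantiomer given as a 0.2 mL iv bolus (<0.18 nmol) diluted in saline. PET acquired for 30 min in 13 frames and reconstructed by FBP without attenuation correction. Regional radioactivity taken from VOI analysis of time-activity curves.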

Liver = test: Biodistribution in mouse liver at 9 to 12 MBq, iv after 30 mins by PET analysis; summary of the method: as §2
Kidney = test: Biodistribution in mouse kidney at 9 to 12 MBq, iv after 30 mins by PET analysis; summary of the method: as §2
Urinary bladder = test: Biodistribution in mouse bladder at 9 to 12 MBq, iv after 30 mins by PET analysis; summary of the method: as §2
Plasma [4] = test: Drug level in mouse plasma assessed as fraction of metabolites level at 70 to 125 MBq, iv after 30 mins by HPLC analysis
Summary of the method: (§3)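 Normal mice, 20–25 g, n = 3 per isomer; iv dose <0.43 nmol. Decapitated at 30 min. Heparinized blood centrifuged to plasma; plasma radioactivity counted in a dose calibrator as % dose/mL. Plasma deproteinized with 2 volumes of ethanol and filtered, then run on chiral reversed-phase OJ-RH HPLC with radiodetection. Peaks identified by co-injected unlabeled ibuprofen; fractions decay- and baseline-corrected; mean ± SD.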

Plasma [5] = test: Drug level in mouse plasma assessed as (R)-[11C]-ibuprofen level at 70 to 125 MBq, iv after 30 mins by HPLC analysis; summary of the method: as §3
Plasma [6] = test: Drug level in mouse plasma assessed as (S)-[11C]-ibuprofen level at 70 to 125 MBq, iv after 30 mins by HPLC analysis; summary of the method: as §3
Plasma [7] = test: Drug level in mouse plasma assessed as [11C]-ibuprofen level at 70 to 125 MBq, iv after 30 mins by HPLC analysis; summary of the method: as §3
Plasma [8] = test: Drug level in mouse plasma at 70 to 125 MBq, iv after 30 mins by HPLC analysis; summary of the method: as §3
Plasma [9] = test: Drug level in mouse plasma assessed as radioactivity of [11C]-ibuprofen at 70 to 125 MBq, iv after 30 mins by HPLC analysis; summary of the method: as §3

Drug uptake (Mus musculus [1]) | fold change (FC) (Mus musculus [2]) | Drug uptake (Heart) | Drug uptake (Mus musculus [3]) | Drug uptake (Liver) | Drug uptake (Kidney) | Drug uptake (Urinary bladder) | Drug uptake (Plasma [4]) | Drug uptake (Plasma [5]) | Drug uptake (Plasma [6]) | Drug uptake (Plasma [7]) | Drug uptake (Plasma [8]) | Drug uptake (Plasma [9]) | Structure (SMILES)
Active | > 2 | Not Active | Active | Active | Active | Active | 25% | 23% | 52% | 75% | 8.3 %ID/ml | 5.9 %ID/ml | CC(C)Cc1ccc([C@@H]([11CH3])C(=O)O)cc1
Active | > 2 | Not Active | Active | Active | Active | Active | 34% | 0.78% | 65% | 66% | 8.9 %ID/ml | 6.2 %ID/ml | CC(C)Cc1ccc([C@H]([11CH3])C(=O)O)cc1
